Ki, Ratio and IC50 data for five compounds are collected here from ChEMBL document CHEMBL1136016, “Synthesis, biological activity, and molecular modeling investigation of new pyrazolo[4,3-e]-1,2,4-triazolo[1,5-c]pyrimidine derivatives as human A(3) adenosine receptor antagonists” (J Med Chem, 2002).

Structures are written as SMILES.

Test [1] addresses T1, Adenosine receptor A2a (Homo sapiens, UniProt P29274). Put plainly: Displacement of [3H]SCH-58261 from human Adenosine A2A receptor expressed in HEK293 cells; range 18-33. It counts as cell-based. (Loss of bound radioactivity is the signal in a displacement assay; it reports binding, not function.)
The target in test [2] is T2, Adenosine receptor A3 (Homo sapiens, UniProt P0DMS8).
T2 sequence (P0DMS8 whole entry): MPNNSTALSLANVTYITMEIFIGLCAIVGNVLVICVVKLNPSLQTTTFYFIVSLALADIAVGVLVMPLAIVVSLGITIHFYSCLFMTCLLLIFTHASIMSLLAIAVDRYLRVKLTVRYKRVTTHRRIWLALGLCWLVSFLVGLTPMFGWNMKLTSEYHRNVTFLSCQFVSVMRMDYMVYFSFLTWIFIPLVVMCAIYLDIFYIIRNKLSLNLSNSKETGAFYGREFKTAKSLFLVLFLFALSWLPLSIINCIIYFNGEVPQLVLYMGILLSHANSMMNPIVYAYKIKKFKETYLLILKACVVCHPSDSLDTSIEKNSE
Briefly: biochemical.

Test [3] addresses Adenosine receptors; A2b & A3 (Homo sapiens) (UniProt P29275+P0DMS8). Briefly: Selectivity ratio (h2B/hA3). It counts as protein assay.
Test [4] deals with T3, Adenosine receptor A1 (Homo sapiens, UniProt P30542).
T3 sequence (P30542 whole entry): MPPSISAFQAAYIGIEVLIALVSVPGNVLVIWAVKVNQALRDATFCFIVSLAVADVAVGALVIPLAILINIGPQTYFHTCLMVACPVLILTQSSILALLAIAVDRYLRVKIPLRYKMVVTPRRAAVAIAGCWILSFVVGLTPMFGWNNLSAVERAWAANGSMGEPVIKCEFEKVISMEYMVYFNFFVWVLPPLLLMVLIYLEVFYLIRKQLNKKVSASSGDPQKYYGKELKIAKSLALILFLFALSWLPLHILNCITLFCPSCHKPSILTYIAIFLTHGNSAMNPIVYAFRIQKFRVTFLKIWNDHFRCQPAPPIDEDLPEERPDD
Put plainly: Displacement of [3H]DPCPX from human Adenosine A1 receptor expressed in CHO cells; range 210-376. It counts as cell-based.

Test [5] concerns the target Adenosine receptors; A1 & A3 (Homo sapiens) (UniProt P30542+P0DMS8). Briefly: Selectivity ratio (hA1/hA3). It counts as protein assay.
Test [6] has as its target T4, Adenosine receptor A2b (Homo sapiens, UniProt P29275).
T4 sequence (P29275 whole entry): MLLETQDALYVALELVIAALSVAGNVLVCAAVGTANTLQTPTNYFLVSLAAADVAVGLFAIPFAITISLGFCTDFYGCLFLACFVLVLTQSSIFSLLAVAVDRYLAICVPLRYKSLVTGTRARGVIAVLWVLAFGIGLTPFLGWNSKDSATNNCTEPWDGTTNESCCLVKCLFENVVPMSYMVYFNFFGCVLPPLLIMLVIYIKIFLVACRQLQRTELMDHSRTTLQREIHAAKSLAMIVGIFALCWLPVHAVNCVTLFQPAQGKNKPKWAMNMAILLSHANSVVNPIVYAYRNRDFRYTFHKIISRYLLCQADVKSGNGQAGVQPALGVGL
Briefly: Displacement of [3H]DPCPX from human Adenosine A2B receptor expressed in HEK293 cells; range 127-203. It counts as cell-based. In a few lines: (§1)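 HEK-293 membranes expressing the human receptor were incubated 60 min at 25 °C. Six to eight test concentrations were used. Nonspecific binding was set with NECA. n = 3-6.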

Test [7] addresses T3, Adenosine receptor A1. Put plainly: Displacement of [3H]DPCPX from human Adenosine A1 receptor expressed in CHO cells; range 275-386. Type of test: cell-based. In a few lines: (§2)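 Human recombinant A1 receptor in CHO cell membranes, resuspended in 50 mM Tris HCl pH 7.4. Displacement run 120 min at 25 °C with 1 nM [3H]DPCPX, 50 µg protein per assay, and at least six to eight test concentrations. Nonspecific binding defined with CHA. Bound and free separated on glass-fiber filters; filter radioactivity counted. n = 3-6.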

Test [8] concerns the target T2, Adenosine receptor A3. Put plainly: biochemical. This is another data set of the same source.
The target of test [9] is T4, Adenosine receptor A2b. Briefly: Displacement of [3H]DPCPX from human Adenosine A2B receptor expressed in HEK293 cells; range 67-115. It counts as cell-based. In a few lines: as §1
The target of test [10] is T1, Adenosine receptor A2a. Briefly: Displacement of [3H]SCH-58261 from human Adenosine A2A receptor expressed in HEK293 cells; range 33-48. Type of test: cell-based.
Test [11] concerns the target T3, Adenosine receptor A1. Put plainly: Displacement of [3H]DPCPX from human Adenosine A1 receptor expressed in CHO cells; range 885-1163. It counts as cell-based. In a few lines: as §2
Test [12] addresses T4, Adenosine receptor A2b. Briefly: Displacement of [3H]DPCPX from human Adenosine A2B receptor expressed in HEK293 cells; range 128-156. It counts as cell-based. In a few lines: (§3)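 Membranes from HEK-293 cells with human recombinant A2B receptor. Incubation 60 min at 25 °C in 50 mM Tris HCl, 10 mM MgCl2, 1 mM EDTA, 0.1 mM benzamidine, pH 7.4, with 2 IU/mL adenosine deaminase and 40 nM [3H]DPCPX. At least six to eight test concentrations. Nonspecific binding defined with NECA. n = 3-6.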

The target of test [13] is T2, Adenosine receptor A3. Put plainly: biochemical. The source holds these as a separate data set.
Test [14] addresses T1, Adenosine receptor A2a. Briefly: Displacement of [3H]SCH-58261 from human Adenosine A2A receptor expressed in HEK293 cells; range 552-839. It counts as cell-based.
Test [15] addresses T2, Adenosine receptor A3. Briefly: Inhibition of IB-MECA agonist-mediated cAMP production in CHO cell membranes expressing human Adenosine A3 receptor; range 1.8-5.6. Type of test: functional, cell-based.
Test [16] addresses T2, Adenosine receptor A3. Briefly: Displacement of [3H]MRE3008-F20 from human Adenosine A3 receptor expressed in HEK cells; range 0.64-0.86. It counts as cell-based, HEK293.
Test [17] deals with T1, Adenosine receptor A2a. Briefly: Displacement of [3H]SCH-58261 from human Adenosine A2A receptor expressed in HEK293 cells; range 112-177. It counts as cell-based.
Test [18] deals with T4, Adenosine receptor A2b. Briefly: Displacement of [3H]DPCPX from human Adenosine A2B receptor expressed in HEK293 cells; range 235-347. It counts as cell-based. In a few lines:
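Competition binding on membranes of HEK-293 cells carrying recombinant human A2B receptor. Incubation 60 min at 25 °C in 50 mM Tris HCl pH 7.4 with 10 mM MgCl2, 1 mM EDTA, 0.1 mM benzamidine and 2 IU/mL adenosine deaminase. Radioligand 40 nM [3H]DPCPX, at least six to eight test concentrations. NECA defined nonspecific binding. Bound ligand separated on glass-fibre filters and counted; n = 3-6.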

The target of test [19] is T3, Adenosine receptor A1. Put plainly: Displacement of [3H]DPCPX from human Adenosine A1 receptor expressed in CHO cells; range 654-856. It counts as cell-based.
Test [20] has as its target T2, Adenosine receptor A3. Briefly: Inhibition of IB-MECA agonist-mediated cAMP production in CHO cell membranes expressing human Adenosine A3 receptor; range […]. It counts as functional, cell-based. In a few lines: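 Human A3-CHO membranes (in 50 mM Tris HCl, 10 mM MgCl2, 1 mM EDTA, pH 7.4) were preincubated for 10 min at 37 °C with 5 µM GTP, 0.5 mM Ro 20-1724 and 2.0 IU/mL adenosine deaminase. IB-MECA (100 nM) or antagonist was then added with 1 mM ATP and forskolin for 10 min. The reaction was stopped by 2 min boiling. cAMP was measured by [3H]cAMP competitive protein binding using beef adrenal binding protein, 150 min at 4 °C.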

Test [21] has as its target T4, Adenosine receptor A2b. Put plainly: Displacement of [3H]DPCPX from human Adenosine A2B receptor expressed in HEK293 cells; range 32-51. Type of test: cell-based. The essentials:
as §3

The target of test [22] is T3, Adenosine receptor A1. Briefly: Displacement of [3H]DPCPX from human Adenosine A1 receptor expressed in CHO cells; range 453-609. Type of test: cell-based. In a few lines:
as §2

The target of test [23] is T2, Adenosine receptor A3. Put plainly: Displacement of [3H]MRE3008-F20 from human Adenosine A3 receptor expressed in HEK cells; range 2.7-3.4. Type of test: cell-based, HEK293.
Test [24] addresses T1, Adenosine receptor A2a. Put plainly: Displacement of [3H]SCH-58261 from human Adenosine A2A receptor expressed in HEK293 cells; range 300-414. It counts as cell-based.

T1 sequence (P29274 whole entry): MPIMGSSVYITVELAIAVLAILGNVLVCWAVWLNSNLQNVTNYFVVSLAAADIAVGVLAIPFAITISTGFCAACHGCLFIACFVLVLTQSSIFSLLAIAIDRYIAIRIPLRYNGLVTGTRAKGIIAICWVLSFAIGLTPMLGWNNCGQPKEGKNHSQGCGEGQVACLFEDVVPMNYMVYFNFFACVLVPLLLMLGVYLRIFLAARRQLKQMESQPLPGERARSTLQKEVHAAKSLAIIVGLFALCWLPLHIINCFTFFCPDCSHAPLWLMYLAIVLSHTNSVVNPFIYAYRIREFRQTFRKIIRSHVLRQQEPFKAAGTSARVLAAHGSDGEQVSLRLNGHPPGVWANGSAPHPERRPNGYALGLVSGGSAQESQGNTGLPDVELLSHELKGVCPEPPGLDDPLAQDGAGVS

For the compound `CCCCn1cc2c(nc(NC(=O)Nc3ccc(C)cc3)n3nc(-c4ccco4)nc23)n1`, the Ki (commonly a measure of affinity in units of concentration, obtained from inhibition or displacement) was 24 nM at Adenosine receptor A2a [1], 0.21 nM on Adenosine receptor A3 [2], 281 nM at Adenosine receptor A1 [4] and 161 nM on Adenosine receptor A2b [6]. The Ratio in test [3] worked out at 767; in [5], 1340.
Regarding `CCn1cc2c(nc(NC(=O)Nc3ccccc3)n3nc(-c4ccco4)nc23)n1`, the Ki on Adenosine receptor A1 [7] is 326 nM; at Adenosine receptor A3 [8], 0.18 nM; at Adenosine receptor A2b [9] it was 88 nM; on Adenosine receptor A2a [10], 40 nM. In addition, the figures for the Ratio in [3] and in test [5] were 489 and 1810, respectively.
Take `Cn1cc2c(nc(NC(=O)Nc3ccc4c(c3)OCO4)n3nc(-c4ccco4)nc23)n1`: the Ki came to 1020 nM on Adenosine receptor A1 [11], 142 nM on Adenosine receptor A2b [12], 0.24 nM on Adenosine receptor A3 [13] and 680 nM on Adenosine receptor A2a [14]. The Ratio amounted to 592 in test [3] and 4230 in test [5]. The IC50 (in general, the point on the concentration scale where inhibition reaches its midpoint) at Adenosine receptor A3 [15] was found to be 3.2 nM.
In the case of `Cn1cc2c(nc(NC(=O)Nc3ccc(C(F)(F)F)cc3)n3nc(-c4ccco4)nc23)n1`, the Ki at Adenosine receptor A3 [16] stood at 0.74 nM; at Adenosine receptor A2a [17] it was 140 nM; on Adenosine receptor A2b [18], 286 nM; at Adenosine receptor A1 [19], 750 nM. In addition, the Ratio in test [3] was 386; in [5], 1010. The same compound displayed an IC50 at Adenosine receptor A3 [20] of 6.6 nM.
Take `CCn1cc2c(nc(NC(=O)Nc3ccc(Cl)c(Cl)c3)n3nc(-c4ccco4)nc23)n1`: the Ki on Adenosine receptor A2b [21] came to 40 nM; on Adenosine receptor A1 [22], 526 nM; at Adenosine receptor A3 [23], 3 nM; on Adenosine receptor A2a [24], 352 nM. Also, the Ratio in test [3] amounted to 13; in test [5], 175.
